Key:
Format in all cases: functional, cell-based
[1] = system: SW-620; test: Cytotoxicity against human SW620 cells […] by SRB assay
[2] = Cytotoxicity against human 502713 cells […] by SRB assay
[3] = system: COLO 205; test: Cytotoxicity against human COLO205 cells […] by SRB assay
[4] = system: SK-N-SH; test: Cytotoxicity against human SK-N-SH cells […] by SRB assay
[5] = system: A549; test: Cytotoxicity against human A549 cells […] by SRB assay
[6] = system: PC-3; test: Cytotoxicity against human PC3 cells […] by SRB assay; settings: PC-3, 48 h, in the assay text read “48 hrs” for “72 hrs”
How it was run: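 Human cancer lines from NCI grown in RPMI-1640 (2 mM glutamine, pH 7.4, 10% fetal calf serum, streptomycin/penicillin) at 37 °C, 5% CO2. Cells trypsinized at subconfluence, >98% viable by trypan blue, seeded and grown 24 h, then given test material for 48 h. TCA fixation at 4 °C 1 h, SRB staining, dye dissolved in Tris-HCl pH 10.4, OD 540 nm. Growth inhibition relative to untreated control after blank subtraction.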

Compound | IC50 [1] [µM] | IC50 [2] [µM] | IC50 [3] [µM] | IC50 [4] [µM] | IC50 [5] [µM] | IC50 [6] [µM]
COc1cc(C2c3c(ccc4ccccc34)Oc3ccc4ccccc4c32)ccc1O | 54.4 | 45.4 | 41.9 | 44.3 | 74.3 | 61.1
OCC(O)COc1ccc(C2c3c(ccc4ccccc34)Oc3ccc4ccccc4c32)cc1 (stereo unspecified) | 49.1 | 41.3 | 37.9 | 44 | 128 | 63.9
O=[N+]([O-])c1ccccc1C1c2c(ccc3ccccc23)Oc2ccc3ccccc3c21 | 63.2 | 50 | – | 55 | – | 82
